{
  "source": "ChEMBL document CHEMBL1129355",
  "about": "“Synthesis of 3 beta-aryl-8-azabicyclo[3.2.1]octanes with high binding affinities and selectivities for the serotonin transporter site” (J Med Chem, 1996)",
  "key": {"[1]": {"biological_target": "Monoamine transporters; serotonin & dopamine (Rattus norvegicus) (UniProt P31652+P23977)", "sequence (P23977 whole entry, looked up)": "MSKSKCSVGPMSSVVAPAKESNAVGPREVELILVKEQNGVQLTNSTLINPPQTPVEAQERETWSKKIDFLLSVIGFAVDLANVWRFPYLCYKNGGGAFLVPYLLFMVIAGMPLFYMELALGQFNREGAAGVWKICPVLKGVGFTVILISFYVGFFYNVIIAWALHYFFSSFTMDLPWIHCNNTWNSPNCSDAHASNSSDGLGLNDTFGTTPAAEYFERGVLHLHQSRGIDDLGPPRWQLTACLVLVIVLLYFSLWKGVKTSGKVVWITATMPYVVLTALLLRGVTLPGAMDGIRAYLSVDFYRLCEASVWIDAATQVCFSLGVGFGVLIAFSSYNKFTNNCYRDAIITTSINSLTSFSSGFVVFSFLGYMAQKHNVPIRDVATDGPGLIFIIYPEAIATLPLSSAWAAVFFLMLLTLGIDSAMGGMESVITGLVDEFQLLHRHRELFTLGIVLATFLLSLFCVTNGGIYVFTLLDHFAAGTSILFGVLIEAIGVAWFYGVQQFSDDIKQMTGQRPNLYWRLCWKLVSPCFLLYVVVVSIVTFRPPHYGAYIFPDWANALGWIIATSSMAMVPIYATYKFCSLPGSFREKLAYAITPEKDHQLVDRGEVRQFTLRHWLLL", "sequence (P31652 whole entry, looked up)": "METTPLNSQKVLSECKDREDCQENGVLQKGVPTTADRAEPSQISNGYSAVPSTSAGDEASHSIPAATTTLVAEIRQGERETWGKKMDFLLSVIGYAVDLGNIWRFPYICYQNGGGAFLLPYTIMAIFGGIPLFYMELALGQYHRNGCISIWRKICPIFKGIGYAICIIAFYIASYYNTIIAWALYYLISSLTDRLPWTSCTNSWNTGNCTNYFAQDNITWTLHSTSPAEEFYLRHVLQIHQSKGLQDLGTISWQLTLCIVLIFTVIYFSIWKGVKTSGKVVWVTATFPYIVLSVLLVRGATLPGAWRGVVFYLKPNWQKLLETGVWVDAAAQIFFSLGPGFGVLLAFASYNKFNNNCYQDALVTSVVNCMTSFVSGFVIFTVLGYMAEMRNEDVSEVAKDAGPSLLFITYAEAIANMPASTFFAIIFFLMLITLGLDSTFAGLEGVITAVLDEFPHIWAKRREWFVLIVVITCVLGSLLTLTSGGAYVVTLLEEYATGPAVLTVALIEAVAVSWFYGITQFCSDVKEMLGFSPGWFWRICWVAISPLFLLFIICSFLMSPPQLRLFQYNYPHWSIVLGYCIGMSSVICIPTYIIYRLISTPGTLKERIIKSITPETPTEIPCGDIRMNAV", "test": "Relative affinity for dopamine and Serotonin transporters", "assay_type": "protein assay", "procedure,_shortened": "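Ratio of DAT IC50 ([125I]RTI-55, rat striatum) to SERT Ki ([3H]paroxetine, rat frontal cortex), each from displacement curves of 7-10 concentrations. Triplicate runs, at least three experiments.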"}, "[2]": {"biological_target": "Norepinephrine transporter (Rattus norvegicus, UniProt Q9WTR4)", "sequence (Q9WTR4 whole entry)": "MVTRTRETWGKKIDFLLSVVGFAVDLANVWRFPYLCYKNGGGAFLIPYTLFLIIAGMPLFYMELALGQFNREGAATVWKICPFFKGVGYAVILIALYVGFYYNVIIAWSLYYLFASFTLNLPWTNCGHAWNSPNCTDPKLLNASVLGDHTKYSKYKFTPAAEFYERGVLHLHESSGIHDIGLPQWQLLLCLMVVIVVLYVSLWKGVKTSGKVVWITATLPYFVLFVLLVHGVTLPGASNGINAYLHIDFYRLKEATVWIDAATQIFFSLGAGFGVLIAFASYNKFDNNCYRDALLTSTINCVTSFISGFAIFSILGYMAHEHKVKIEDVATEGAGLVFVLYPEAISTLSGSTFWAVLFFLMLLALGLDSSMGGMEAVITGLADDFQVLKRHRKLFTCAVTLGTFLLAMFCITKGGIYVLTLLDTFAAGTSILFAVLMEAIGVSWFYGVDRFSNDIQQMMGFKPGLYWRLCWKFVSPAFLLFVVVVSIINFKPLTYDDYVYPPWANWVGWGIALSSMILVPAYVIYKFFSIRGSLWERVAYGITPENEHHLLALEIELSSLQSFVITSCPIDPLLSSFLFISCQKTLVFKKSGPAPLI", "test": "Displacement of [3H]-nisoxatine from Norepinephrine transporter of rat forebrain membrane", "assay_type": "tissue-based, Brain"}, "[3]": {"biological_target": "Sodium-dependent dopamine transporter (Rattus norvegicus, UniProt P23977)", "sequence (P23977 whole entry)": "as the sequence (P23977 whole entry, looked up) above", "test": "Displacement of [125I]RTI-55 from dopamine transporter of rat brain membranes", "assay_type": "cell membranes, Membrane", "procedure,_shortened": "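Rat striatal membranes (0.5 mg original wet weight) with 10 pM [125I]RTI-55. Nonspecific binding defined with a 1 μM tropane analog. Displacement curves used 7-10 unlabeled-analog concentrations. IC50 was reported because binding is multiphasic. Mean ± SEM of at least three experiments, each in triplicate.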"}, "[4]": {"biological_target": "Sodium-dependent serotonin transporter (Rattus norvegicus, UniProt P31652)", "sequence (P31652 whole entry)": "as the sequence (P31652 whole entry, looked up) above", "test": "Displacement of [3H]paroxetine from Serotonin transporter of rat frontal cortex membrane", "assay_type": "tissue-based", "procedure,_shortened": "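Rat frontal cortex membranes (50 mg original wet weight) with 0.4 nM [3H]paroxetine. Nonspecific binding defined with 10 μM fluoxetine. Displacement curves used 7-10 unlabeled-analog concentrations. Ki came from the Cheng-Prusoff equation. Mean ± SEM of at least three experiments, each in triplicate.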"}},
  "data": [
    {"smiles": "CCC(=O)C1C2CCC(CC1c1ccc(C3CCCCC3)cc1)N2", "note": "(configuration not stated)", "values": [
      {"measurement": "Ratio", "setting": "[1]", "value": 5.8},
      {"measurement": "Ki", "setting": "[2]", "value": 4300, "unit": "nM"},
      {"measurement": "IC50", "setting": "[3]", "value": 490, "unit": "nM"},
      {"measurement": "Ki", "setting": "[4]", "value": 85, "unit": "nM"}
    ]},
    {"smiles": "C=Cc1ccc(C2CC3CCC(N3)C2C(=O)CC)cc1", "note": "(configuration not stated)", "values": [
      {"measurement": "Ratio", "setting": "[1]", "value": 4.7},
      {"measurement": "Ki", "setting": "[2]", "value": 10.9, "unit": "nM"},
      {"measurement": "IC50", "setting": "[3]", "value": 1.5, "unit": "nM"},
      {"measurement": "Ki", "setting": "[4]", "value": 0.32, "unit": "nM"}
    ]},
    {"smiles": "C=Cc1ccc(C2CC3CCC(C2C(=O)CC)N3C)cc1", "note": "(configuration not stated)", "values": [
      {"measurement": "Ratio", "setting": "[1]", "value": 0.28},
      {"measurement": "Ki", "setting": "[2]", "value": 78, "unit": "nM"},
      {"measurement": "IC50", "setting": "[3]", "value": 0.9, "unit": "nM"},
      {"measurement": "Ki", "setting": "[4]", "value": 3.2, "unit": "nM"}
    ]},
    {"smiles": "CCC(=O)C1C2CCC(CC1c1ccc(C(C)C)cc1)N2", "note": "(configuration not stated)", "values": [
      {"measurement": "Ratio", "setting": "[1]", "value": 72},
      {"measurement": "Ki", "setting": "[2]", "value": 150, "unit": "nM"},
      {"measurement": "IC50", "setting": "[3]", "value": 540, "unit": "nM"},
      {"measurement": "Ki", "setting": "[4]", "value": 5.3, "unit": "nM"}
    ]},
    {"smiles": "CCC(=O)C1C(c2ccc(C)cc2)CC2CCC1N2C", "note": "(configuration not stated)", "values": [
      {"measurement": "Ratio", "setting": "[1]", "value": 0.063},
      {"measurement": "Ki", "setting": "[2]", "value": 160, "unit": "nM"}
    ]},
    {"smiles": "C=C(C)c1ccc(C2CC3CCC(C2C(=O)CC)N3C)cc1", "note": "(configuration not stated)", "values": [
      {"measurement": "Ratio", "setting": "[1]", "value": 8.8},
      {"measurement": "Ki", "setting": "[2]", "value": 794, "unit": "nM"},
      {"measurement": "IC50", "setting": "[3]", "value": 7.2, "unit": "nM"},
      {"measurement": "Ki", "setting": "[4]", "value": 0.82, "unit": "nM"}
    ]},
    {"smiles": "C=C(C)c1ccc(C2CC3CCC(N3)C2C(=O)CC)cc1", "note": "(configuration not stated)", "values": [
      {"measurement": "Ratio", "setting": "[1]", "value": 150},
      {"measurement": "Ki", "setting": "[2]", "value": 94, "unit": "nM"},
      {"measurement": "IC50", "setting": "[3]", "value": 16, "unit": "nM"},
      {"measurement": "Ki", "setting": "[4]", "value": 0.11, "unit": "nM"}
    ]},
    {"smiles": "CCC(=O)C1C(c2ccc(C(CC)CC)cc2)CC2CCC1N2C", "note": "(configuration not stated)", "values": [
      {"measurement": "Ratio", "setting": "[1]", "value": 0.5},
      {"measurement": "Ki", "setting": "[2]", "value": "> 10000", "unit": "nM"},
      {"measurement": "IC50", "setting": "[3]", "value": 270, "unit": "nM"},
      {"measurement": "Ki", "setting": "[4]", "value": 540, "unit": "nM"}
    ]},
    {"smiles": "CCC(=O)C1C2CCC(CC1c1ccc3ccccc3c1)N2", "note": "(configuration not stated)", "values": [
      {"measurement": "Ki", "setting": "[2]", "value": 440, "unit": "nM"},
      {"measurement": "IC50", "setting": "[3]", "value": 36, "unit": "nM"},
      {"measurement": "Ki", "setting": "[4]", "value": 0.22, "unit": "nM"}
    ]},
    {"smiles": "CCC(=O)C1C2CCC(CC1c1ccc(C)cc1)N2", "note": "(configuration not stated)", "values": [
      {"measurement": "Ratio", "setting": "[1]", "value": 0.25},
      {"measurement": "Ki", "setting": "[2]", "value": 5.5, "unit": "nM"},
      {"measurement": "IC50", "setting": "[3]", "value": 4.7, "unit": "nM"},
      {"measurement": "Ki", "setting": "[4]", "value": 19, "unit": "nM"}
    ]},
    {"smiles": "CCC(=O)C1C(c2ccc(C3CCCCC3)cc2)CC2CCC1N2C", "note": "(configuration not stated)", "values": [
      {"measurement": "Ratio", "setting": "[1]", "value": 3.3},
      {"measurement": "Ki", "setting": "[2]", "value": "> 10000", "unit": "nM"},
      {"measurement": "IC50", "setting": "[3]", "value": 320, "unit": "nM"},
      {"measurement": "Ki", "setting": "[4]", "value": 97, "unit": "nM"}
    ]},
    {"smiles": "CCC(=O)C1C2CCC(CC1c1ccc(C(CC)CC)cc1)N2", "note": "(configuration not stated)", "values": [
      {"measurement": "Ratio", "setting": "[1]", "value": 1.27},
      {"measurement": "Ki", "setting": "[2]", "value": 5100, "unit": "nM"},
      {"measurement": "IC50", "setting": "[3]", "value": 190, "unit": "nM"},
      {"measurement": "Ki", "setting": "[4]", "value": 150, "unit": "nM"}
    ]},
    {"smiles": "CCC(=O)C1C(c2ccc3ccccc3c2)CC2CCC1N2C", "note": "(configuration not stated)", "values": [
      {"measurement": "Ratio", "setting": "[1]", "value": 0.31},
      {"measurement": "Ki", "setting": "[2]", "value": 2.9, "unit": "nM"}
    ]}
  ]
}
